From ChEMBL document CHEMBL4308843, “Identification of ABX-1431, a Selective Inhibitor of Monoacylglycerol Lipase and Clinical Candidate for Treatment of Neurological Disorders” (J Med Chem, 2018) come the findings set out here.

For data set [1], the target named is T1, Platelet-activating factor acetylhydrolase (Homo sapiens, UniProt Q13093).
T1 sequence (Q13093 whole entry): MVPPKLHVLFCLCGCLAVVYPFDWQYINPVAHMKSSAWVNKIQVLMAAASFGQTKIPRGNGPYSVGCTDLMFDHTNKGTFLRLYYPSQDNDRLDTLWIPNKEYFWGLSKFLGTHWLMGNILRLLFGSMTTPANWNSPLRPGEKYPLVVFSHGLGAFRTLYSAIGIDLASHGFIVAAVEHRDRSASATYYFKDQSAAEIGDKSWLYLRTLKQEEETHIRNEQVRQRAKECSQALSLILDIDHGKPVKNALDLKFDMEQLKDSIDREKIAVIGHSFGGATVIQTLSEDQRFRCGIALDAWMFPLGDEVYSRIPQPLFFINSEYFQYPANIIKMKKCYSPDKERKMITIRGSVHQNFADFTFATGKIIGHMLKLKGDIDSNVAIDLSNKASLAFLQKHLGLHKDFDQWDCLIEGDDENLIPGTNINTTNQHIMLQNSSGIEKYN
Put plainly: Inhibition of PLA2G7 derived from human PC3 cell lysates preincubated for 30 mins followed by JW912 addition after 30 mins by gel-based ABPP assay. The format is subcellular, Lysate.

Data set [2] deals with Mus musculus. Put plainly: In-vivo inhibition of MGLL in ICR mouse brain assessed as target engagement at 5 mg/kg, po measured 4 hrs post dose by gel-based ABPP assay relative to control. Set-up: scale not given: the % may be the effect or the level left. The format is functional. In short, it runs like this: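 Mice received a single 5 mg/kg oral gavage dose. Whole brains were collected 4 h post-dose and target engagement was read by gel-based ABPP with FP-Rh probe.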

The target in data set [3] is T2, Monoglyceride lipase (Mus musculus, UniProt O35678).
T2 sequence (O35678 whole entry): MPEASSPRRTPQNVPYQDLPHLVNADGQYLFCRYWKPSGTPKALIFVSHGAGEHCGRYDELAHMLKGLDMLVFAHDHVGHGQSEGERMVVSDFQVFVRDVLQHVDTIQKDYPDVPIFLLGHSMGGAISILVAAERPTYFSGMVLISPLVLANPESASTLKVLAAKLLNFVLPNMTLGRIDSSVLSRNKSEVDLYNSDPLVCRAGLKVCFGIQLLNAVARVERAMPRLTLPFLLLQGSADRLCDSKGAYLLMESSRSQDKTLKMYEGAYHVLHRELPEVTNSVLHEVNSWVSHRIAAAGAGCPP
Put plainly: Inhibition of MGLL derived from mouse brain homogenates preincubated for 30 mins followed by JW912 addition after 30 mins by gel-based ABPP assay. The format is tissue-based.

Data set [4] can be described thus: Intrinsic clearance in human liver microsomes. To be noted: read-out: CLH. The format is ADME, Microsome. Background: Liver microsomes are a subcellular fraction often used to study metabolism.
Data set [5] addresses T3, Monoacylglycerol lipase ABHD6 (Homo sapiens, UniProt Q9BV23).
T3 sequence (Q9BV23 whole entry): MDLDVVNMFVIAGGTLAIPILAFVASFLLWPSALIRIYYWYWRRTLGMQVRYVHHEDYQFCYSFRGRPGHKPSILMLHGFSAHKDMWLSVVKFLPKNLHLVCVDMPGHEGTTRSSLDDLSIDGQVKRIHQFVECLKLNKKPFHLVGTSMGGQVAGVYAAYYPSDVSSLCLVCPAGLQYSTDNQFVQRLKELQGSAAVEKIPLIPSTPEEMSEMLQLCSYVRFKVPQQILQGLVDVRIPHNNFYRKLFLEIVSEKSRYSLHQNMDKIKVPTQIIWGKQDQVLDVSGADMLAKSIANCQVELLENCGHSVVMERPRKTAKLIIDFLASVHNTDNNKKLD
Put plainly: Inhibition of ABHD6 derived from human PC3 cell lysates preincubated for 30 mins followed by JW912 addition after 30 mins by gel-based ABPP assay. The format is subcellular, Lysate.

Each structure is given as a SMILES string. Calls of active or inactive are those of the source. No cut-off for these calls is given here.

Turning to `O=C(OC(C(F)(F)F)C(F)(F)F)N1CCN(Cc2ccc(C(F)(F)F)cc2N2C[C@H]3CC[C@@H](C2)O3)CC1`, the IC50 in data set [1] is greater than 1000 nM. In data set [2], the Activity amounted to 100%.

In turn, `C#Cc1ccc(CN2CCN(C(=O)OC(C(F)(F)F)C(F)(F)F)CC2)c(N2CCCC2)c1` showed an IC50 in data set [3] of 159 nM.

`O=C(OC(C(F)(F)F)C(F)(F)F)N1CCN(Cc2ccc(C(F)(F)F)cc2N2CC[C@H](O)C2)CC1` returned an IC50 in data set [3] of 15 nM. For the same compound, the Activity in data set [2] is 75%.

As for `O=C(OC(C(F)(F)F)C(F)(F)F)N1CCN(Cc2ccc(Cl)cc2N2CCCCC2)CC1`, the IC50 in data set [1] was greater than 10000 nM; in data set [3], 120 nM.

For the compound `O=C(OC(C(F)(F)F)C(F)(F)F)N1CCN(Cc2cccc(Cl)c2N2CCOCC2)CC1`, the microsomal CLint in data set [4] was 76 µL/min/mg.

Take `O=C(OC(C(F)(F)F)C(F)(F)F)N1CCN(Cc2ccc(C(F)(F)F)cc2N2CCC3(CCOCC3)C2)CC1`: the results for the IC50 in data set [1] and in data set [3] were greater than 1000 nM and 24 nM, respectively. Further, the Activity in data set [2] amounted to 75%.

In data set [1], `O=C(OC(C(F)(F)F)C(F)(F)F)N1CCN(Cc2c(Cl)cccc2N2CCOCC2)CC1` had an IC50 greater than 10000 nM.

For `O=C(OC(C(F)(F)F)C(F)(F)F)N1CCN(Cc2ccc(C(F)(F)F)cc2N2CCOCC2)CC1`, in data set [2], the Activity was 100%. Also, the microsomal CLint in data set [4] is 24 µL/min/mg.

For the compound `O=C(OC(C(F)(F)F)C(F)(F)F)N1CCN(Cc2cc(Cl)ccc2N2CCOCC2)CC1`, the concentration for half-maximal inhibition (IC50) in data set [1] and in data set [5] was greater than 10000 nM in each case.

For `CN1CC2CN(c3cc(C(F)(F)F)ccc3CN3CCN(C(=O)OC(C(F)(F)F)C(F)(F)F)CC3)CC2C1` (centres undefined), in data set [3], inhibition was half-maximal at 239 nM (IC50). In addition, in data set [2], the outcome was inactive.

`O=C(OC(C(F)(F)F)C(F)(F)F)N1CCN(Cc2ccc(C(F)(F)F)cc2N2[C@@H]3CC[C@H]2COC3)CC1` gave a half-inhibitory concentration (IC50) in data set [1] greater than 1000 nM. The Activity in data set [2] was determined as 100%.

On to `Cc1cc(Cl)ccc1C(c1ccc(Cl)cc1C)N1CCN(C(=O)OC(C(F)(F)F)C(F)(F)F)CC1`, for which the 50% inhibitory concentration (IC50) in data set [1] and in data set [5] was greater than 10000 nM in each case.

As to `O=C(OC(C(F)(F)F)C(F)(F)F)N1CCN(Cc2ccc(Cl)cc2N2CCCC2)CC1`, the microsomal CLint in data set [4] was 34 µL/min/mg.

In data set [1], `O=C(OC(C(F)(F)F)C(F)(F)F)N1CCN(C(c2ccc(Cl)cc2)c2ccc(Cl)cc2)CC1` came in with a half-maximal inhibitory concentration (IC50) greater than 1000 nM.

On to `O=C(OC(C(F)(F)F)C(F)(F)F)N1CCN(Cc2ccc(C(F)(F)F)cc2N2CC[C@@H](O)C2)CC1`, for which the IC50 in data set [3] was 8 nM. Moreover, the Activity in data set [2] is on record as 100%.

With `O=C(OC(C(F)(F)F)C(F)(F)F)N1CCN(Cc2ccc(C(F)(F)F)cc2N2CC3COCC3C2)CC1` (centres undefined), the half-inhibitory concentration (IC50) in data set [3] was 17 nM. Besides, the Activity in data set [2] is listed as 25%.

`O=C(OC(C(F)(F)F)C(F)(F)F)N1CCN(Cc2ccc(Cl)cc2N2CCN(CCF)CC2)CC1`: the Activity in data set [2] was found to be 75%.

Take `O=C(OC(C(F)(F)F)C(F)(F)F)N1CCN(Cc2ccc(Cl)cc2N2CC3CCC(C2)O3)CC1`: the Activity in data set [2] is recorded as 100%.

Consider `O=C(OC(C(F)(F)F)C(F)(F)F)N1CCN(Cc2ccc(Cl)cc2N2CCOCC2)CC1`, for which the microsomal CLint in data set [4] was determined as 45 µL/min/mg.

Compound `O=C(OC(C(F)(F)F)C(F)(F)F)N1CCN(Cc2ccc(C(F)(F)F)cc2N2CCCCC2)CC1` had an IC50 in data set [3] of 130 nM.

As to `O=C(OC(C(F)(F)F)C(F)(F)F)N1CCN(Cc2ccc(Cl)cc2N2CC[C@H]3CCCN3C2)CC1`, in data set [3], half-maximal inhibition (IC50) was put at 66 nM. Also, the Activity in data set [2] was determined as 50%.

What is called IC50 is the midpoint of a concentration-inhibition curve.
